One molecule from ChEMBL document CHEMBL2146365, “Design and synthesis of EGFR dimerization inhibitors and evaluation of their potential in the treatment of psoriasis” (Bioorg Med Chem, 2012) can be followed below.

Calls of active or inactive are those of the source. The rule behind the calls is not given here.

Experiment [1] relates to HaCaT. Briefly: Induction of necrosis in human HaCaT cells after 12 hrs by electron microscopy. The format is functional, cell-based.
Experiment [2] concerns HaCaT. Kind of experiment: Induction of apoptosis in human HaCaT cells assessed as viable cells at 446 uM after 12 hrs by MTT assay. Background: Tetrazolium assays rely on reduction of a dye to a coloured formazan, in cell work by metabolically active cells.
The test system of experiment [3] is HaCaT. Briefly: Induction of apoptosis in human HaCaT cells assessed as viable cells at 446 uM after 9 hrs by AnnexinV-FITC/propidium iodide based FACS flow cytometry. It is filed as functional. The note with it: read-out: Activity. In short, it runs like this: (§1)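 HaCaT cells at 10^6 cells/ml were attached overnight and exposed to vehicle, 111.6, 223.2 or 446 µM for 9 h. Cells were then trypsinized, washed in ice-cold PBS and stained with Annexin V-FITC/PI. FACScan analysis used FL1/FL2, 10,000 events per sample, scatter gating, and quadrants set with single-stain controls. Runs were in triplicate and results are means of two experiments.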
In general terms: Flow cytometry measures light scatter and fluorescence of single cells or particles in a stream.

Experiment [4] concerns HaCaT. Briefly: Induction of apoptosis in human HaCaT cells assessed as late phase apoptotic/necrotic cells at 111.6 uM after 9 hrs by AnnexinV-FITC/propidium iodide based FACS flow cytometry. It is filed as functional. The gist of the method:
as §1

Experiment [5] relates to HaCaT. Kind of experiment: Induction of apoptosis in human HaCaT cells assessed as late phase apoptotic/necrotic cells at 223.2 uM after 9 hrs by AnnexinV-FITC/propidium iodide based FACS flow cytometry. The format is functional. In short, it runs like this:
as §1

Experiment [6] has as its system HaCaT. Briefly: Cytotoxicity against human HaCaT cells assessed as cell viability after 24 hrs by MTT assay. The format is functional. The settings on record: read-out: LD50 (the source's name). In short, it runs like this:
(§2)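 Cells were plated at 10,000/well, attached overnight, and exposed 6 or 24 h to eight drug concentrations with six in-plate replicates (DMSO <1%). MTT (0.5 mg/ml in PBS) was added for 2 h at 37 °C, then dissolved in 90% isopropanol/10% DMSO, and A590 was read. Values were corrected against untreated controls. LD₅₀ is reported as mean ± S.E.M., n = 3.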

For experiment [7], the target named is Epidermal growth factor receptor (Homo sapiens) (UniProt P00533). Kind of experiment: Inhibition of EGFR-mediated p38 phosphorylation in HPV-16 transformed human CCD-1106 cells at 116.8 uM after 30 mins by densitometric analysis. The format is cell-based. The gist of the method:
(§3)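 CCD-1106 cells were treated with compound for 30 min at 37 °C, then stimulated with EGF. Lysates were separated by SDS-PAGE, blotted to nitrocellulose and blocked in 3% BSA/NaTT. Blots were probed with p-ERK (E-4) or p-p38 (D-8) antibodies, detected by ECL and quantified by densitometry.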

A short description of experiment [8]: Cytotoxicity against HPV-16 transformed human CCD-1106 cells assessed as cell viability after 6 hrs by MTT assay. It is filed as functional. The settings on record: CCD-1106, 6 h, read-out: LD50 (the source's name). The gist of the method:
as §2

Experiment [9] concerns HaCaT. Kind of experiment: Induction of apoptosis in human HaCaT cells assessed as viable cells at 111.6 uM after 9 hrs by AnnexinV-FITC/propidium iodide based FACS flow cytometry. It is filed as functional. The settings on record: read-out: Activity. The gist of the method:
as §1

The subject of experiment [10] is HaCaT. Kind of experiment: Induction of apoptosis in human HaCaT cells assessed as activation of caspase 3/7 after 12 hrs. It is filed as functional, cell-based. In short, it runs like this:
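HaCaT cells were seeded at 10,000 cells/0.2 ml/well, attached overnight and exposed to compound (56–446 µM) for 12 h. Caspase-3/7 activity was measured with the Apo-ONE homogeneous kit, fluorescence 499/521 nm, in triplicate, with medium-only background wells. MTT viability was run in parallel. Results are means of two experiments, t-test against control.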

Experiment [11] deals with HaCaT. Briefly: Induction of apoptosis in human HaCaT cells assessed as viable cells at 223.2 uM after 9 hrs by AnnexinV-FITC/propidium iodide based FACS flow cytometry. The format is functional. The note with it: read-out: Activity. In short, it runs like this: as §1
Experiment [12] deals with Epidermal growth factor receptor (Homo sapiens) (UniProt P00533). Briefly: Inhibition of EGFR-mediated ERK1 phosphorylation in HPV-16 transformed human CCD-1106 cells at 116.8 uM after 30 mins by densitometric analysis. The format is cell-based. The gist of the method:
as §3

Experiment [13] concerns HaCaT. Briefly: Growth inhibition of human HaCaT cells after 72 hrs by neutral red uptake assay. It is filed as functional. The gist of the method:
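Neutral red uptake assay over 72 h. Cells were seeded at 10,000 cells/well and attached overnight, then exposed to eight concentrations with six replicates (DMSO <1%). CCD-1106 were grown in keratinocyte SFM with supplements. HaCaT were grown in DMEM with 10% FBS and 2 mM L-glutamine. NHEK (pooled adult) were grown in keratinocyte growth medium with supplement. Values are means, n = 6, against the untreated control.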

Chain of Epidermal growth factor receptor (Homo sapiens) (P00533 whole entry): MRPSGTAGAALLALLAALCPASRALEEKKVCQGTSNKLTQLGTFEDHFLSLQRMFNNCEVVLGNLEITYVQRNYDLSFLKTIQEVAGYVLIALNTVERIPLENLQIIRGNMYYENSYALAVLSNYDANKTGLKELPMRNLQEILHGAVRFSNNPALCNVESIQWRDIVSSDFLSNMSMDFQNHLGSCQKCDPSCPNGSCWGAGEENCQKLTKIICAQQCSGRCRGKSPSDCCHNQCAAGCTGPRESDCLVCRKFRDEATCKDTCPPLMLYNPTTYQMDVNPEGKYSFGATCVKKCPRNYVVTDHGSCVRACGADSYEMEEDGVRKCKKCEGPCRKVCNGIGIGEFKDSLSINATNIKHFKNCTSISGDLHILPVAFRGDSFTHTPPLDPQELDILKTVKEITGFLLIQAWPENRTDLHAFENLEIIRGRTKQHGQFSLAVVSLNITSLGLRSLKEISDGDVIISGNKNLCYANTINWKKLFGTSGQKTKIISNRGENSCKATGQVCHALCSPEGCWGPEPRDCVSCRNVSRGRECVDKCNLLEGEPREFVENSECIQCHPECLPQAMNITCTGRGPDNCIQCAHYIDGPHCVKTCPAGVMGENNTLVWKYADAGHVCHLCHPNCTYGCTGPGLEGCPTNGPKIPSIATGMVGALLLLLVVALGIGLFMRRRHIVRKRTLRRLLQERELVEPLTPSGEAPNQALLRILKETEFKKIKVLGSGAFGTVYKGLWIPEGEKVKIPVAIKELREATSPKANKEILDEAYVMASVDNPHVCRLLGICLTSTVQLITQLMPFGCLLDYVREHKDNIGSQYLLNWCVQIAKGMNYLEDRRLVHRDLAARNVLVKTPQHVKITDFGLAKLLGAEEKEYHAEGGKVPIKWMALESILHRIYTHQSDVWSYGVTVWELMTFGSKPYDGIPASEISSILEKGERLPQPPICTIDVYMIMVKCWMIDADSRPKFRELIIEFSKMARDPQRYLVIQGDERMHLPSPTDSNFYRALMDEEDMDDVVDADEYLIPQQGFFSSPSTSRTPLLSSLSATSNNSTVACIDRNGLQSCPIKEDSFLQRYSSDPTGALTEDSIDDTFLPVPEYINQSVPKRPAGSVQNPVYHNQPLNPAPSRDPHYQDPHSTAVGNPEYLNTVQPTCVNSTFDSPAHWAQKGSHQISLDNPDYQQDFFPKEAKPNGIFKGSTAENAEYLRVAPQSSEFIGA

`CCOc1cc(/C=N\Nc2nc3c(c(=O)n(C)c(=O)n3C)n2Cc2ccccc2)ccc1O`: the outcome with HaCaT [1] was inactive. The viability at 446 µM amounted to 62% in the experiment on HaCaT [2] and 61% in the experiment with HaCaT [3]. Also, the Activity with HaCaT [4] is 6%; in the experiment on HaCaT [5], 10%; with HaCaT [10], “Dose-dependent effect”. Further, the CC50 in the experiment with HaCaT [6] amounted to 446 µM; in experiment [8], 234 µM. The inhibition came out at 11% in experiment [7] and 39% in experiment [12]. For the same molecule, the viability at 111.6 µM in the experiment with HaCaT [9] came to 82%. Moreover, the viability at 223.2 µM in the experiment with HaCaT [11] was determined as 73%. The same molecule gave a 50% growth inhibitory concentration (GI50) in the experiment on HaCaT [13] of 22 µM.

What is called inhibition is how much of the control response was suppressed. Low values mean a weak effect, high ones a strong effect. As a reminder, the GI50 is the concentration at which growth is held to half of that of the control. Low values mean more potent growth inhibition, high ones less potent growth inhibition.
